Measurements: PubChem BioAssay
Active and inactive are the calls of the source.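 The calls were made as follows, unless noted: active = viability at or below 10% of carrier control in both of two separate runs; inconclusive = viability at or below 10% in only one of the two runs; inactive = the rest.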

How the values were obtained:
[1] = Her2 expression decrease, cell viability multiplex – SKBR3 breast tumor cells, AlphaScreen, ATP viability, primary screen (AID 461;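 active = Her2 level under about 52% in both replicate screens, with viability over 70% of control, limit read from the data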;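 as to Her2 level: lower value means less Her2 protein in the cells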;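 as to viability: percent of carrier control wells set as 100% viability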); conditions: SKBR3 Her2 protein level, 18-24 h, measured here: SKBR3 viability, ATP luminescence, at 10 µM
[2] = target: Receptor tyrosine-protein kinase erbB-2 (Homo sapiens) (UniProt P04626); test: as above; conditions: 18-24 h, at 10 µM, stronger effect = lower value
Chain of Receptor tyrosine-protein kinase erbB-2 (Homo sapiens) (P04626 whole entry, looked up): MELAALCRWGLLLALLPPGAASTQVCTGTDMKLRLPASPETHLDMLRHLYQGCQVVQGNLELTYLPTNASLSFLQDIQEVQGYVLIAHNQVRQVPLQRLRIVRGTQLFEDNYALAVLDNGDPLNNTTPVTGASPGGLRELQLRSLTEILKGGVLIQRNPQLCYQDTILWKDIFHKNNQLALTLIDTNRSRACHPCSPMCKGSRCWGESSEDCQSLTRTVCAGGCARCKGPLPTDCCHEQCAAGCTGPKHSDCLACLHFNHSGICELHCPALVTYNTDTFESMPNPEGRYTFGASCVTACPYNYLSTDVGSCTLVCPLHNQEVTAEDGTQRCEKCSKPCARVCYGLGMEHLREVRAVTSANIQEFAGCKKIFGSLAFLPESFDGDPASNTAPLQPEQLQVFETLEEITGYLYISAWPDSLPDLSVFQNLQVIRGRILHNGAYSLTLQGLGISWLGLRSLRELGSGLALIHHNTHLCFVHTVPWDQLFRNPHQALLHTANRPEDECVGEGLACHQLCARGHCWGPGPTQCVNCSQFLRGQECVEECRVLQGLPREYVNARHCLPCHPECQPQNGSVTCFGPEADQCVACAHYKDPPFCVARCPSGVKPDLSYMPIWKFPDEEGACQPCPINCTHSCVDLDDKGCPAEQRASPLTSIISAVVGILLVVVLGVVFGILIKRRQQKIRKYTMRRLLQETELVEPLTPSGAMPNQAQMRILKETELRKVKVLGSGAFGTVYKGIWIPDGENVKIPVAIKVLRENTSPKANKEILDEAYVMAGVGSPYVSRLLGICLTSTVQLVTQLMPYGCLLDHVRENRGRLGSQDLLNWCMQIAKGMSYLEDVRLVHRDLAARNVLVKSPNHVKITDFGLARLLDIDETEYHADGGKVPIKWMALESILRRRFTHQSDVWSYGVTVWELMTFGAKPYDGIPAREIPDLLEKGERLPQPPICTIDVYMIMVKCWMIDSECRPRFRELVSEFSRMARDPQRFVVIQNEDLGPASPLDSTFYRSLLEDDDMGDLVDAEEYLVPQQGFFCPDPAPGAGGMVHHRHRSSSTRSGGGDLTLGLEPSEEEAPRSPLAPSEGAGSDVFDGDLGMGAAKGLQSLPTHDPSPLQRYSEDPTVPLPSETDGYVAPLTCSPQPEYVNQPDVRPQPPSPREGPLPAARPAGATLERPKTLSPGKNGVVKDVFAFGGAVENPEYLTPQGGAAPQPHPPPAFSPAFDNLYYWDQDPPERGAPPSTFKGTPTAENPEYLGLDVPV

[3] = reduced viability of SK-BR-3 breast cancer cells – cell-based, 24 h, human, pilot screen (AID 572); conditions: SK-BR-3 viability, CellTiter-Glo luminescence, at 10 µM, stronger effect = lower value;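 also: compound exposure lasted between 18 and 24 h rather than exactly 24 h; 100% = carrier-treated control wells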
[4] = HUVEC growth inhibition – cell-based, human, primary screen (AID 575;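 active = viability at or below 30% in both replicate assays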;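 also: 100% = median of untreated cell wells with 0.1% DMSO on each plate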); conditions: HUVEC proliferation, CellTiter-Glo luminescence, 72 h; at 10 µM; stronger effect = lower value
Outline: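 Test system: primary human umbilical vein endothelial cells; medium: endothelial basal medium with 2% FBS plus growth supplements; dosing: 10 µM compound only; times: 72 h treatment at 37 °C; signal: CTG luminescence; read-out: % viability relative to median vehicle-well signal on each plate; control set: vehicle and MePR control wells; plate: 384-well, collagen-coated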

[5] = H69AR cell proliferation blockers – human, duplicate replicates, primary screen (AID 580;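 active = viability at or under a set limit in both replicates, limit being median viability minus 3 SD, cut at about 48% in these data, passing the limit was not always enough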;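 also: 100% = mean luminescence of untreated wells and 0% = no signal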); conditions: H69AR lung tumor cells viability, ATP luminescence, 72 h; at 10 µM; stronger effect = lower value
[6] = MRP1 drug-resistance reversers in H69AR cells – cell-based, doxorubicin co-treatment, pilot screen (AID 601;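 active = viability loss from added drug above about 55%, and viability with drug at most 40%, in both replicates, limit read from the data, passing the limit was not always enough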); conditions: CellTiter-Glo, 72 h, at 10 µM; for differential viability (reversal): stronger effect = higher value
[7] = yeast transport mutant growth inhibition pilot in 384-well plates, post-Golgi transport modulator project (AID 636; in the data active = inhibition above about 31%); conditions: absorbance 615 nm, about 18 h, stronger effect = higher value
[8] = growth suppression of yeast trafficking mutant, preliminary HTS, modulators of trafficking downstream of Golgi apparatus project, 1536-format plate, OD 615 nm (AID 637; in the data active = inhibition above about 30%); conditions: yeast transport mutant growth, absorbance 615 nm, 18 h; stronger effect = higher value
[9] = H69AR cells + 2 uM doxorubicin, measured here: viability with 2 uM doxorubicin, stronger effect = lower value
[10] = H69AR cells, compound alone cytotoxicity

Compound | viability [1] | Her2 level [2] | viability [3] | viability [4] | viability [5] | differential viability (reversal) ([6]; H69AR cells + 2 uM doxorubicin) | viability [6, 9] | viability [6, 10] | inhibition [7] | inhibition [8]
COCCNC(=O)CSc1nc(-c2ccc(OC)c(OC)c2)cc(C(F)(F)F)n1 | 98.5% | 94% (inactive) | 98.5% (inactive) | 101% (inactive) | 89% (inactive) | -11.1% (inactive) | 100% | 89% | 1.84% (inactive) | -2.3% (inactive)
O=C(NCc1ccco1)C1(S(=O)(=O)c2ccc(Cl)cc2)CC1 | 94% | 86% (inactive) | 94% (inactive) | 103% (inactive) | 71.2% (inactive) | -21.5% (inactive) | 92.8% | 71.2% | -0.65% (inactive) | 24.1% (inactive)
O=C(COc1ccc(Cl)cc1)NCc1nnc(SCC(=O)Nc2ccc3c(c2)OCCO3)o1 | 102% | 122% (inactive) | 102% (inactive) | 112% (inactive) | 97.3% (inactive) | -3.68% (inactive) | 101% | 97.3% | 2.82% (inactive) | -11.7% (inactive)
O=C(NCC1CCCO1)C1CCCN(Cc2cnn(-c3ccccc3)c2-n2cccc2)C1 (stereo not given) | 83.5% | 124% (inactive) | 83.5% (inactive) | 83.4% (inactive) | 85.2% (inactive) | 40.7% (inactive) | 44.5% | 85.2% | -1.45% (inactive) | -8.33% (inactive)
Cc1ccc(-n2ncc3c(=O)n(CC(=O)NC4CCCCC4)cnc32)cc1C | 105% | 108% (inactive) | 105% (inactive) | 92.7% (inactive) | 87.4% (inactive) | 1.56% (inactive) | 85.8% | 87.4% | -3.68% (inactive) | -1.13% (inactive)
CCCc1nnc(NC(=O)CCC(=O)N2CCN(CCOc3ccc(C)cc3)CC2)s1 | 93.5% | 74% (inactive) | 93.5% (inactive) | 92% (inactive) | 93.2% (inactive) | -6.29% (inactive) | 99.4% | 93.2% | -4.03% (inactive) | -2.83% (inactive)
Cc1oc2c(CN3CCOCC3)c(O)ccc2c(=O)c1-c1ccc(Br)cc1 | 85% | 114% (inactive) | 85% (inactive) | 91.8% (inactive) | 90.4% (inactive) | 4.38% (inactive) | 86% | 90.4% | -0.91% (inactive) | -2.67% (inactive)
Cn1c(SCC(=O)N2CCOCC2)nnc1-c1cnccn1 | 109% | 116% (inactive) | 109% (inactive) | 101% (inactive) | 109% (inactive) | 10.4% (inactive) | 98.7% | 109% | -4.34% (inactive) | -9.17% (inactive)
Cc1onc(-c2ccccc2)c1C(=O)Nc1ccc(S(=O)(=O)N2CCCCC2)cc1 | 95.5% | 94.5% (inactive) | 95.5% (inactive) | 58.4% (inactive) | 88.9% (inactive) | -3.39% (inactive) | 92.3% | 88.9% | -0.77% (inactive) | 1% (inactive)
CNC(=O)CSc1nnc(-c2cc(C)cc(C)c2)o1 | 94.5% | 99% (inactive) | 94.5% (inactive) | 93.4% (inactive) | 108% (inactive) | 13.4% (inactive) | 95.1% | 108% | -3.07% (inactive) | -3.06% (inactive)
Cc1nn(-c2ccc(F)cc2)c(C)c1NS(=O)(=O)c1ccc(Cl)cc1 | 106% | 85% (inactive) | 106% (inactive) | 90.9% (inactive) | 77% (inactive) | -5.18% (inactive) | 82.2% | 77% | -8.27% (inactive) | -2.79% (inactive)
COc1ccc(C2=NOC(C(=O)NC3CCCCC3)C2)cc1OC (stereo not given) | 97.5% | 92% (inactive) | 97.5% (inactive) | 106% (inactive) | 95.9% (inactive) | 11.2% (inactive) | 84.8% | 95.9% | -9.04% (inactive) | 0.95% (inactive)
S=c1[nH]nc(-c2cccc(Br)c2)o1 | 91% | 130% (inactive) | 91% (inactive) | 88.2% (inactive) | 96.1% (inactive) | 3.51% (inactive) | 92.6% | 96.1% | -1.58% (inactive) | -8.83% (inactive)
CC(=O)c1ccc(NS(=O)(=O)c2ccccc2)cc1 | 95% | 137% (inactive) | 95% (inactive) | 91.5% (inactive) | 98.6% (inactive) | 7.02% (inactive) | 91.6% | 98.6% | 4.42% (inactive) | 5.33% (inactive)
OCCNCCCCOc1ccccc1F | 84.5% | 128% (inactive) | 84.5% (inactive) | 111% (inactive) | 102% (inactive) | 8.07% (inactive) | 94.3% | 102% | 2.69% (inactive) | -8.17% (inactive)
CCCc1ccc(S(=O)(=O)NCCc2ccncc2)cc1 | 96% | 91.5% (inactive) | 96% (inactive) | 85.4% (inactive) | 106% (inactive) | 16.6% (inactive) | 89.6% | 106% | -4.19% (inactive) | -1.27% (inactive)
C(=C\c1ccccc1)/CN1CCN(Cc2ccc3c(c2)OCCO3)CC1 | 85% | 91.5% (inactive) | 85% (inactive) | 105% (inactive) | 93% (inactive) | 4.42% (inactive) | 88.6% | 93% | -3.77% (inactive) | 1.15% (inactive)
N#CCCNCC1(c2ccccc2)CCCC1 | 96% | 94% (inactive) | 96% (inactive) | 106% (inactive) | 102% (inactive) | 12.9% (inactive) | 89.4% | 102% | 2.97% (inactive) | -4.13% (inactive)
COC(=O)C1=C(C)n2nnnc2NC1c1ccc(Cl)cc1 (stereo not given) | 92% | 107% (inactive) | 92% (inactive) | 90.4% (inactive) | 95.3% (inactive) | 8.47% (inactive) | 86.8% | 95.3% | -0.39% (inactive) | 1.83% (inactive)
O=C(CSc1nnc(C2CC2)n1Cc1ccccc1)c1ccc(S(=O)(=O)N2CCOCC2)cc1 | 120% | 92% (inactive) | 120% (inactive) | 95% (inactive) | 86.9% (inactive) | 12.5% (inactive) | 74.4% | 86.9% | -1.82% (inactive) | 6.72% (inactive)
COc1ccc(C2CC(c3ccc(Cl)cc3)Nc3nc(NC(=O)c4ccco4)nn32)cc1 (stereo not given) | 90.5% | 78% (inactive) | 90.5% (inactive) | 66.3% (inactive) | 81.2% (inactive) | -9.39% (inactive) | 90.6% | 81.2% | -5.07% (inactive) | 2.46% (inactive)
CCOC(=O)c1oc2cccc(OC(C)=O)c2c1C | 106% | 82% (inactive) | 106% (inactive) | 89.9% (inactive) | 85.6% (inactive) | -0.89% (inactive) | 86.5% | 85.6% | -5.6% (inactive) | 3.11% (inactive)
CC(C)c1nnc(SCC(=O)NCc2ccco2)n1C | 105% | 91% (inactive) | 105% (inactive) | 94.7% (inactive) | 79.6% (inactive) | -5.55% (inactive) | 85.2% | 79.6% | -0.14% (inactive) | 4.76% (inactive)
Cc1ccc2ncnc(NCCCN3CCOCC3)c2c1 | 98.5% | 120% (inactive) | 98.5% (inactive) | 91.4% (inactive) | 101% (inactive) | -0.115% (inactive) | 102% | 101% | -0.79% (inactive) | 5.41% (inactive)
O=C1CCCN1CCCNc1ncnc2c1[nH]c1ccc(Cl)cc12 | 89% | 81% (inactive) | 89% (inactive) | 85.3% (inactive) | 80.9% (inactive) | 3.12% (inactive) | 77.8% | 80.9% | -7.6% (inactive) | -0.48% (inactive)
CCCS(=O)(=O)N1CCC(C(=O)N2CCCC2)CC1 | 112% | 93% (inactive) | 112% (inactive) | 115% (inactive) | 95% (inactive) | 3.92% (inactive) | 91.1% | 95% | -3.55% (inactive) | -0.82% (inactive)
Cc1ccc2cc3cc(C(=O)N4CC(C)CC(C)C4)oc3nc2c1 (stereo not given) | 108% | 78.5% (inactive) | 108% (inactive) | 69.3% (inactive) | 89.2% (inactive) | 3.71% (inactive) | 85.5% | 89.2% | -2.47% (inactive) | -6.35% (inactive)
CCOc1nc(-c2ccccc2)ccc1-c1noc(-c2cccnc2)n1 | 76.5% | 90% (inactive) | 76.5% (inactive) | 124% (inactive) | 91.2% (inactive) | 4.83% (inactive) | 86.4% | 91.2% | -0.26% (inactive) | 0.33% (inactive)
COc1ccc(-c2nnc(SCC(=O)NC(=O)NCc3ccco3)o2)cc1 | 102% | 85.5% (inactive) | 102% (inactive) | 85.9% (inactive) | 86.8% (inactive) | -1.33% (inactive) | 88.1% | 86.8% | -0.65% (inactive) | -2.46% (inactive)
Cc1n[nH]c(C)c1S(=O)(=O)N1CCCCCC1 | 98% | 80% (inactive) | 98% (inactive) | 105% (inactive) | 101% (inactive) | 0.14% (inactive) | 101% | 101% | -1.58% (inactive) | -3.17% (inactive)
